Assay results taken from article PMC7745057 (Translational Oncology, 2020).

Experiments:
LOVO (wild-type EGFR) = conditions: read-out: potency in wild-type EGFR cell line (measure not given); ref [20]; cited from earlier work
H1975 (T790M) = conditions: read-out: potency against T790M (measure not given); ref [20]; cited from earlier work
PC-9 (Del19) = conditions: read-out: potency against Del19 (measure not given); ref [20]; cited from earlier work
[1] = test system: HCC827 (Del19) xenografts; assay: HCC827 subcutaneous xenograft study; type: in vivo, BALB/c nude mouse; conditions: BEBT-109 60 mg/kg, osimertinib 25 mg/kg (MTD doses)
Outline: (§1)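 Female BALB/c nude mice, 7–8 weeks old, inoculated subcutaneously in the right armpit with 2–5 × 10⁶ cells/ml in 0.1 ml PBS (PC-9 in 50% matrigel). Randomised at n = 8 per group; oral test compound started at 200–300 mm³. Tumors measured by caliper, with V = length × width²/2; survival followed after treatment.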

H1975 (L858R T790M) = assay: Cell proliferation assay; type: cell-based; conditions: Homo sapiens, NCI-H1975, 72 h
[2] = test system: EGFR wild-type cell lines (H460, Calu-6 and LOVO) and EGFR-deficient Ba/F3 cells; assay: Cell proliferation assay, summary over the panel; type: cell-based; conditions: read-out: mean IC50 values
PC-9 (Del19) xenografts = assay: PC-9 subcutaneous xenograft study; type: in vivo, BALB/c nude mouse; conditions: BEBT-109 60 mg/kg, osimertinib 25 mg/kg (MTD doses)
Outline: as §1

[3] = test system: EGFR A767_V769dupASV-driven Ba/F3 tumor model; assay: Ba/F3 EGFR A767_V769dupASV xenograft study; type: in vivo, BALB/c nude mouse; conditions: BEBT-109 40 mg/kg bid, osimertinib 20 mg/kg qd (MTD doses), 14 days, n = 8
[4] = test system: H1975 (L858R T790M) xenografts; assay: H1975 subcutaneous xenograft study; type: in vivo, BALB/c nude mouse; conditions: BEBT-109 30 and 60 mg/kg
[5] = Tolerability in xenograft studies; type: in vivo, BALB/c nude mouse; conditions: HCC827, PC-9 and exon 20 insertion xenograft models
H1975 cells = assay: Cell cycle analysis; type: cell-based, human; conditions: 1 nmol/L, 24 h
Outline: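 H1975 cells plated at 2 × 10⁵ per well and allowed to adhere, then exposed to 1 nmol/L test compound for 24 h. Cells fixed in 75% ethanol at −20 °C overnight, washed in PBS, and stained with DNA staining solution for 30 min at room temperature in the dark. DNA content analysed immediately by flow cytometry; n = 3.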

Compound | IC50 (LOVO (wild-type EGFR)) [nM] | IC50 (H1975 (T790M)) [nM] | IC50 (PC-9 (Del19)) [nM] | tumor regression [1] | IC50 (H1975 (L858R T790M)) [nM] | IC50 [2] [nM] | tumor regression (PC-9 (Del19) xenografts) | tumor growth [3] | host mice survival post treatment ([4]; osimertinib 25 mg/kg) [days] | tumor regression ([4]; osimertinib 25 mg/kg (MTD), daily, four weeks) | body weight [5] | effect on cell-cycle progression (H1975 cells)
C=CC(=O)Nc1cc(Nc2nccc(-c3c[nH]c4ccccc34)n2)c(OC)cc1N(C)CCN(C)C [AZ5104] | 33 | 2 | 2 | – | – | – | – | – | – | – | – | –
C=CC(=O)Nc1cc(Nc2nccc(-c3cn(C)c4ccccc34)n2)c(OC)cc1N(C)CCN(C)C [Osimertinib] | – | – | – | complete tumor regression | 3.9 | > 1000 | complete tumor regression | sustained tumor regression was not observed | > 30 | complete H1975 tumor regression | Neither drug caused significant body weight loss | did not change the cell cycle profile
